From ChEMBL document CHEMBL1132576, “Tetrahydrobenzindoles: selective antagonists of the 5-HT7 receptor” (J Med Chem, 1999)

Tests used:
[1] = biological target: Serotonin 2 (5-HT2) receptor (Rattus norvegicus, UniProt P30994+P08909+P14842); test: Compound was evaluated for its ability to displace [3H]ketanserin binding from […] rat cerebral cortex membranes 5-hydroxytryptamine 2 receptor; assay type: tissue-based
Procedure, shortened: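 Displacement of [³H]ketanserin from 5-HT2 sites in rat cerebral cortex membranes. Values reported as pKi, each the mean of at least two determinations, each within 0.2 log unit of the mean.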

[2] = biological target: 5-hydroxytryptamine receptor 7 (Homo sapiens, UniProt P34969); test: Compound was evaluated for its ability to displace [3H]5-CT binding from cloned human 5-hydroxytryptamine 7 receptor expressed in COS-7 cells.; assay type: cell-based
Chain of 5-hydroxytryptamine receptor 7 (P34969 whole entry): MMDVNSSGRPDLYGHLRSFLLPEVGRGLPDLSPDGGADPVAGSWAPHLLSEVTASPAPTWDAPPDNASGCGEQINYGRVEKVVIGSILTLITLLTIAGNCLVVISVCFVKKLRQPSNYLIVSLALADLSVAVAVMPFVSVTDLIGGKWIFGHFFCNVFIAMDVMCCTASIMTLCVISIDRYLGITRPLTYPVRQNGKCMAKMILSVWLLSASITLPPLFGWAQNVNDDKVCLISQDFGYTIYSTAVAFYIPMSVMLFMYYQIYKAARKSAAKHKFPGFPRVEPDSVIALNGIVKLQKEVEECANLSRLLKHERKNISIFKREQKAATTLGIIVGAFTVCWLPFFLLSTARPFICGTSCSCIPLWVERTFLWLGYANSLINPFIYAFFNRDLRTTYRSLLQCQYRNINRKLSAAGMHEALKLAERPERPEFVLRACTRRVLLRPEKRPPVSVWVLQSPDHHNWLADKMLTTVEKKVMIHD
Procedure, shortened: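 Radioligand displacement of [³H]5-CT from cloned human 5-HT7 receptor expressed in COS-7 cells. Values reported as pKi, each the mean of at least two determinations, each within 0.2 log unit of the mean.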

[3] = biological target: T1, 5-hydroxytryptamine receptor 1A (Homo sapiens, UniProt P08908); test: Compound was evaluated for its ability to displace [3H]8-OH-DPAT binding from human 5-hydroxytryptamine 1A receptor in mammalian cells; assay type: cell-based
T1 sequence (P08908 whole entry): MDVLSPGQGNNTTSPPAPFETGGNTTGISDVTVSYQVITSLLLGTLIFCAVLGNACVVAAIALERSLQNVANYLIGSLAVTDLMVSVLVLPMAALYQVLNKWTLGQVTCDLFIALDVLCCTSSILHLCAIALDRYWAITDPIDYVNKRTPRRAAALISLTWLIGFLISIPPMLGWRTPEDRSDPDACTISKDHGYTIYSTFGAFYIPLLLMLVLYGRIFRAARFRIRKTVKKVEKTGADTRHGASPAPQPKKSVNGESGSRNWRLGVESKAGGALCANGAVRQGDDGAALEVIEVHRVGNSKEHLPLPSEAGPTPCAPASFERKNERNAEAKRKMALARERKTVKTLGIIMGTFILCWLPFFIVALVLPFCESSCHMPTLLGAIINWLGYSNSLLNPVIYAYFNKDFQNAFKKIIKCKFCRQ
Procedure, shortened: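 Radioligand displacement at human recombinant 5-HT1A receptor expressed in mammalian cells, labelled with [3H]8-OH-DPAT. Affinity reported as pKi, mean of at least two determinations, each within 0.2 log unit of the mean.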

[4] = biological target: 5-hydroxytryptamine receptor 4 (Cavia porcellus, UniProt O70528); test: Compound was evaluated for its ability to displace [3H]GR-113808 binding from 5-hydroxytryptamine 4 receptor in guinea pig striatum.
Chain of 5-hydroxytryptamine receptor 4 (O70528 whole entry): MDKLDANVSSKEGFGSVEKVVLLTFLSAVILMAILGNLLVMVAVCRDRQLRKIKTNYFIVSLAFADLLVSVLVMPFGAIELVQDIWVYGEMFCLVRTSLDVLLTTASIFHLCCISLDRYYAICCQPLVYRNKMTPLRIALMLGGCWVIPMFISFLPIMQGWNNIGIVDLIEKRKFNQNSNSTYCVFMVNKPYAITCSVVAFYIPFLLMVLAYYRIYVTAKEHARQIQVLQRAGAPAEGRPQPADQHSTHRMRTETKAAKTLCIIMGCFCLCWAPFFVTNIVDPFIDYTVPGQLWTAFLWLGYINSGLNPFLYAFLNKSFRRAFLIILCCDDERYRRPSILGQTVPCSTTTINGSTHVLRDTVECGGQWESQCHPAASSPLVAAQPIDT
Procedure, shortened: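 Competition binding in guinea-pig striatum using [3H]GR-113808 at 5-HT4 sites. pKi is the mean of at least two determinations, each within 0.2 log unit of the mean.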

[5] = biological target: 5-hydroxytryptamine receptor 6 (Homo sapiens, UniProt P50406); test: Compound was evaluated for its ability to displace [3H]LSD binding from human recombinant 5-hydroxytryptamine 6 receptor
Chain of 5-hydroxytryptamine receptor 6 (P50406 whole entry): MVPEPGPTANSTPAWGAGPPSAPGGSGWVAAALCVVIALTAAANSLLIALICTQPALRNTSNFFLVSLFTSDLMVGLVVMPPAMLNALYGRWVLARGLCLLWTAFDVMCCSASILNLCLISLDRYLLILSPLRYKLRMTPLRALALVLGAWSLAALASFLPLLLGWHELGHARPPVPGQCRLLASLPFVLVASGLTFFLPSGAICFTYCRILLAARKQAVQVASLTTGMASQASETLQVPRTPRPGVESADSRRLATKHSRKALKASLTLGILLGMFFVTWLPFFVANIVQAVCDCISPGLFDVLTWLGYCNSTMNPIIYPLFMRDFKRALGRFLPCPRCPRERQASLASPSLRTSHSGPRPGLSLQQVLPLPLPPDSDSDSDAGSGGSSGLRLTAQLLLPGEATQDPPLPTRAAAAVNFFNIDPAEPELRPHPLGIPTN
Procedure, shortened: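 Displacement of [3H]LSD from human recombinant 5-HT6 receptor expressed in mammalian cells. pKi is the mean of at least two determinations, each lying within 0.2 log unit of the mean.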

D(2) dopamine receptor = D(2) dopamine receptor (Rattus norvegicus, UniProt P61169); test: Compound was evaluated for its ability to displace [3H]spiperone binding from Dopamine receptor D2 in rat striatum.
Chain of D(2) dopamine receptor (P61169 whole entry): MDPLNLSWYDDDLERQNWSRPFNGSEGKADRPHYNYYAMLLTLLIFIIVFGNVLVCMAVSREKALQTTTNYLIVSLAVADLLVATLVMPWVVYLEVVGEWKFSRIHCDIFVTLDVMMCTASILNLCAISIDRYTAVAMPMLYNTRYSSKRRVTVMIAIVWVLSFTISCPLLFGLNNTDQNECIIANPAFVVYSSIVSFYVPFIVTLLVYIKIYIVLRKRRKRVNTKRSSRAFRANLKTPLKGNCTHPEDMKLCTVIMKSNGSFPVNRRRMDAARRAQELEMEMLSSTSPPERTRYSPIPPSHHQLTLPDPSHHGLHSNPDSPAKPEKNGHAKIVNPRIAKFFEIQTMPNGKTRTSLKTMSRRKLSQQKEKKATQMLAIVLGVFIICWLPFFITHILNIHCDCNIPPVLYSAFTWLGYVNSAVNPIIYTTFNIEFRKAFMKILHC
Procedure, shortened: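 Dopamine D2 binding was run in rat striatum with [3H]spiperone as radioligand. Values are pKi, mean of at least two determinations, each within 0.2 log unit of the mean.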

| SMILES | Log Ki [1] | Ki [2] [nM] | Ki [3] [nM] | Ki [4] [nM] | Ki [5] [nM] | Ki (D(2) dopamine receptor) [nM] |
| --- | --- | --- | --- | --- | --- | --- |
| O=C1Nc2cccc3c2C1(CCCN1CCN(c2ccccc2)CC1)CCC3 (stereo not given) | -7.79 | 5.25 |  |  |  |  |
| O=C1Nc2cccc3c2C1(CCN1CCN(c2ccccc2)CC1)CCC3 (stereo not given) | -8.27 | 102 |  |  |  |  |
| O=C1Nc2cccc3c2C1(CCCCN1CCN(C2CCCCC2)CC1)CCC3 (stereo not given) | > -6 | > 1000 |  |  |  |  |
| O=C1Nc2cccc3c2C1(CCCCN1CCN(c2ccccn2)CC1)CCC3 (stereo not given) | -7.27 | 1.86 |  |  |  |  |
| O=C1Nc2cccc3c2C1(CCCCN1CC=C(c2ccccc2)CC1)CCC3 (stereo not given) | -7.01 | 2.14 | 170 | > 1000 | 525 | 105 |

More lines, main results first:

| Log Ki [1] | Ki [2] [nM] | SMILES | Ki [3] [nM] | Ki [4] [nM] | Ki [5] [nM] | Ki (D(2) dopamine receptor) [nM] |
| --- | --- | --- | --- | --- | --- | --- |
| -7.37 | 3.31 | O=C1Nc2cccc3c2C1(CCCCN1CCN(c2ccccc2)CC1)CCC3 (stereo not given) |  |  |  |  |
| -6.95 | 5.13 | COc1ccccc1N1CCN(CCCCC23CCCc4cccc(c42)NC3=O)CC1 (stereo not given) |  |  |  |  |
| -6.98 | 3.8 | N#Cc1ccccc1N1CCN(CCCCC23CCCc4cccc(c42)NC3=O)CC1 (stereo not given) |  |  |  |  |
